LMPTP inh = LMPTP phosphatase inhibitors, primary screen, biochemical, fluorescence intensity, uHTS | inhibition, % at 20 µM | recombinant LMPTP-A, OMFP fluorogenic substrate | 0.22% of 360,000 active | Low molecular weight phosphotyrosine protein phosphatase (Homo sapiens), P24666;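 active = compounds that cut the enzyme signal by at least half of the control window in the single-dose screen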;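 also: plate controls were DMSO wells with enzyme plus substrate for no effect and substrate without enzyme for full effect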
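Material: LMPTP-A; amount: 0.625 nM enzyme; doses: single 20 µM dose; times: reaction 50 min, room temperature, dark; technique: fluorescence intensity of OMFP turnover product; benchmarks: no-enzyme and uninhibited controls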
STEP block = STEP phosphatase inhibitors, primary screen, biochemical, fluorescence intensity, uHTS; recombinant STEP, OMFP fluorogenic substrate; inhibition, % at 20 µM; 0.25% of 360,000 active;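 active = inhibition at 20 µM, scaled per plate between control wells, above about 37%, limit read from the data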;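 also: 0% = DMSO with enzyme and substrate and 100% = substrate only without enzyme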
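Also added – OMFP at 25 µM · Test system – STEP tyrosine phosphatase · Technique – FITC-channel fluorescence of OMFP product · Schedule – 20 min at room temperature, dark · Evaluation – control-normalized % inhibition with plate pattern correction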
SUMO1 PPI mod = modulators of SUMO1 protein-protein interactions, primary screen, biochemical, uHTS; inhibition, % at 20 µM; SUMO1 binding to a labelled peptide, TR-FRET, 1 h; Small ubiquitin-related modifier 1 (Homo sapiens), P63165; 0.33% of 360,000 active; AID 602429, 2012; in the data active = inhibition above about 37%
Scp1 inh = Scp-1 phosphatase inhibitors, primary screen, biochemical, colorimetric, uHTS; Carboxy-terminal domain RNA polymerase II polypeptide A small phosphatase 1 (Homo …; Recombinant Scp1, phosphopeptide, malachite green phosphate absorbance; inhibition, % at 20 µM; 0.88% of 340,000 active; AID 493091, 2011;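 active = inhibition above about 50% at 20 µM, limit read from the data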;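 also: plate controls were DMSO wells with enzyme for no effect and wells lacking enzyme for full effect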
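System: SCP-1 catalytic domain; Reagent: Phospho 17-mer peptide substrate; Doses: one concentration, 20 µM, with 1.0% DMSO; Incubation: 45 min room-temperature reaction, 5 min colour, 30 min stabiliser; Signal: Phosphate-binding colour reagent, absorbance read at 630 nm.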
DNMT1 inh = human DNMT1 methyltransferase inhibitors, primary screen, biochemical, molecular beacon, fluorescence, HinP1I cleavage, uHTS; inhibition (reported as % activation of signal), % at 10 µM; 0.83% of 360,000 active; DNA (cytosine-5)-methyltransferase 1 (Homo sapiens), P26358; in the data active = inhibition above about 50%
Target sequence (P26358 504-1616 limits assumed): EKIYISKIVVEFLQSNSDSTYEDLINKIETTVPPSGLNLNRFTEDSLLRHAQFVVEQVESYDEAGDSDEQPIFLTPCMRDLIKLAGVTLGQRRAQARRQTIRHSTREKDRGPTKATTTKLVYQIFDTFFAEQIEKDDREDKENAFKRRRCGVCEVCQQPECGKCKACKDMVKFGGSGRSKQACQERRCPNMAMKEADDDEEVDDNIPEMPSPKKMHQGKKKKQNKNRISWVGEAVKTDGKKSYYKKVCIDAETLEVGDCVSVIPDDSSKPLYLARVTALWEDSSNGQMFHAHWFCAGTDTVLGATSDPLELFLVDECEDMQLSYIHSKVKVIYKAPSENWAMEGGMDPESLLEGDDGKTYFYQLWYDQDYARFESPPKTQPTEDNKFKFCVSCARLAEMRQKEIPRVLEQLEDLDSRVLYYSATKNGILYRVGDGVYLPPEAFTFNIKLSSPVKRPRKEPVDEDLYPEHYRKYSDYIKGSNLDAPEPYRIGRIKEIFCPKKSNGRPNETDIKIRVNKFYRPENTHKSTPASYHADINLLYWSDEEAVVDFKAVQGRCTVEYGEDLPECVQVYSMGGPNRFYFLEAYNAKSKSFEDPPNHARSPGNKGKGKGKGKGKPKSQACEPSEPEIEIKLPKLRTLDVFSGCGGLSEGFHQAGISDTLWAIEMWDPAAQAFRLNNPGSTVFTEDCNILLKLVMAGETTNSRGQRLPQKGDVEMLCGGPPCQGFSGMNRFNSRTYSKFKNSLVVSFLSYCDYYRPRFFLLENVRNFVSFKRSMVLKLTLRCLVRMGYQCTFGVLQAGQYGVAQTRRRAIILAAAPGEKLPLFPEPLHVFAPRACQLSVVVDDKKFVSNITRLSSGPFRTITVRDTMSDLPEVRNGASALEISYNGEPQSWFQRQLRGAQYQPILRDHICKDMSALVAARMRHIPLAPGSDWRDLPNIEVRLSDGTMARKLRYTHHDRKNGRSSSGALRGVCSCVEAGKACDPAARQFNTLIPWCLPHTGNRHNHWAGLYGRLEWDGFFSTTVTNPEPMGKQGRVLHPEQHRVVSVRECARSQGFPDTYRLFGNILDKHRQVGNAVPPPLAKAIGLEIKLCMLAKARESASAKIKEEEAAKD
Scp-1 conf = Scp-1 phosphatase inhibitors, retest, confirmation, biochemical, colorimetric, single concentration; shares compounds with Scp1 inh; recombinant SCP-1 catalytic domain, phosphate release, malachite green absorbance; inhibition, % at 20 µM; 61% of 2,500 active; AID 540281, 2011;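 also: plate controls were DMSO with enzyme for no effect and buffer wells lacking enzyme for full effect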
Scp-1 MG ctr = colorimetric readout interference by compounds, confirmation, artefact control for Scp-1 inhibitor project, biochemical, single concentration; 2,500 tested, under 10 active; Colorimetric interference counterscreen, malachite green absorbance 630 nm; apparent inhibition (interference), % at 20 µM; shares compounds with Scp1 inh;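 also: compounds added after enzyme reaction finished so only phosphate colour detection is probed; plate controls were DMSO wells with completed Scp-1 reaction for no effect and substrate wells lacking enzyme for full effect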
Scp1 DSF = Scp-1 binding by thermal shift, confirmation, orthogonal assay for Scp-1 inhibitor project, biophysical, differential scanning fluorimetry; 25% of 1,500 active; Recombinant SCP1, Sypro Orange thermal shift Tm; thermal shift relative to vanadate control, % at 40 µM; shares compounds with Scp1 inh; AID 540329, 2011;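 active = substances whose mean melting-temperature shift, as a percentage of the reference inhibitor's shift, reaches about 5.3%, limit read from the data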;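 also: 0% = Tm of DMSO wells and 100% = Tm with sodium orthovanadate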
* = called active by the depositor; · = no result shown. Hits are enriched below; roughly 1.7% of the tested compounds scored in any of these assays.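 The calls were made as follows, unless noted: active = inhibition of at least 30% at 20 µM; inactive = the rest.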

SMILES	LMPTP inh	STEP block	SUMO1 PPI mod	Scp1 inh	DNMT1 inh	Scp-1 conf	Scp-1 MG ctr	others
O=C(NC1CCCCC1)C(c1ccccc1F)n1c(=O)c(-c2cc3ccccc3[nH]2)nc2ccccc21 (stereo unspecified)	4	·	2	·	·	·	·
CC(=O)c1ccc(S(=O)(=O)Oc2ccc(C(=O)O)cc2Cl)cc1	-1	-4	4	53*	25	24	-6
C=CCn1cnc2c(c1=O)c1nc3ccccc3nc1n2/N=C/c1cccc(OC)c1OC	13	27	-5	96*	18	62*	-16	Scp1 DSF=3
COC(=O)c1nnn(-c2cc(Cl)cc(Cl)c2)c1C(=O)OC	-1	-1	-1	-8	-3	·	·
Cc1ccc(CN2CCC[C@]3(N[C@H](c4ccc(C)cc4)[C@@H]4C(=O)N(Cc5ccccc5)C(=O)[C@@H]43)C2=O)cc1	-2	1	0	·	-3	·	·
CCN(CC)c1ncnc2c1ncn2[C@H]1CN(Cc2ccncc2)C[C@@H](CO)O1	0	4	1	·	3	·	·
CN(C(=S)NC(=O)c1ccc(F)cc1)C1CCCCC1	0	3	9	10	2	·	·
CCN(CC)CCOC(=O)c1cc(Cl)c(N)cc1OC	-1	-2	0	-6	2	·	·
O=C(Cn1cnc2sc(-c3ccccc3)cc2c1=O)NCc1ccccc1	7	1	-7	83*	11	62*	-17	Scp1 DSF=-28
Cc1cccc(OCCOCCN2CCOCC2)c1C	0	2	3	51*	2	-16	-13
C[N+](C)(C)c1ccc(/C=N/Nc2nc(Cl)c(C#N)c(Cl)c2Cl)cc1	4	3	-15	53*	4	19	-1
O=Cc1ccc(OCc2cccc(C(F)(F)F)c2)cc1O	3	8	6	62*	0	-23	-24
CC12CCC3c4ccccc4CCC3(CO1)C2 (stereo unspecified)	-1	3	-3	·	1	·	·
COc1ccc(C(C(=O)NC(C)(C)C)n2c(=O)c(-c3cc4ccccc4[nH]3)nc3ccccc32)cc1 (stereo unspecified)	4	·	0	·	·	·	·
CC(C)(C)C(=O)O/N=C1/C(=O)N(c2ccccc2)c2ccccc21	4	13	-17	89*	22	74*	-15	Scp1 DSF=-16
CON=C(C(=O)NC1C(=O)N2C(C(=O)O)=C(CSc3nc(=O)c(=O)[nH]n3C)CSC12)c1csc(N)n1 (stereo unspecified)	1	11	33	65*	47	52*	-11	Scp1 DSF=3
COc1ccc(/C=C2\SC(=O)N(CCCC(=O)Nc3ccc(C(=O)O)cc3)C2=O)cc1	-1	1	-24	·	4	·	·
CCOC(=O)/C=C1\CN(C(C)c2ccccc2)S(=O)(=O)c2ccccc21 (stereo unspecified)	1	2	-3	84*	3	46*	-18	Scp1 DSF=-20
O=c1c(OC2OC(CO)C(O)C(O)C2O)c(-c2ccc(O)c(O)c2)oc2cc(O)cc(O)c12 (stereo unspecified)	0	-1	-5	-15	8	2	-2
CCN(CC(=O)NCc1cccs1)C(=O)COc1ccc(C(C)=O)cc1	0	-3	1	59*	3	11	5
COc1ccc([N+](=O)[O-])cc1NC(=O)C1C2C=CC(C2)C1C(=O)O (stereo unspecified)	-2	-1	-21	6	3	·	·
Cc1ccc(S(=O)(=O)N2CCCCC2)cc1C(=O)Nc1cccnc1	-1	2	10	53*	22	51*	-13	Scp1 DSF=-13
Cc1noc(C)c1S(=O)(=O)N(C)C[C@H]1Oc2ccc(NS(=O)(=O)c3ccccc3)cc2C(=O)N([C@H](C)CO)C[C@@H]1C	0	0	-4	-1	7	·	·
C=CCSc1nnc(NC(=O)CSc2nc(CCC)cc(=O)[nH]2)s1	-1	-2	0	53*	-1	7	-5
N#Cc1cccc(NC(=O)CSc2sc3c(O)cc(=O)[nH]c3c2C#N)c1	70*	13	24	50*	46	22	-4
SMILES	LMPTP inh	STEP block	SUMO1 PPI mod	Scp1 inh	DNMT1 inh	Scp-1 conf	Scp-1 MG ctr	others
C[C@H](CO)N1C[C@H](C)[C@@H](CN(C)C(=O)Nc2ccccc2)Oc2ccc(NS(=O)(=O)c3cn(C)cn3)cc2C1=O	-2	2	5	71*	12	0	-10
O=C(Cn1cnc2sc(-c3ccccc3)cc2c1=O)NCCc1ccccc1	1	1	6	22	26	·	·
Cc1cccc(NC(=O)CNC(=O)c2cc(S(=O)(=O)N(C)C)ccc2N2CCCC2)c1C	0	-1	-2	·	0	·	·
Cc1cc(C(=O)Nc2ccccc2C(=O)O)ccc1NC(=O)COc1ccccc1Cl	11	22	19	80*	1	52*	1	Scp1 DSF=6.7*
CN=c1nc(-c2ccccc2)n(-c2ccccc2)s1	-1	-1	3	76*	0	29	-7
COc1ccc(S(=O)(=O)N2CCOCC2)cc1NC(=O)C1CC1	0	0	-5	-4	4	·	·
Fc1ccc(Oc2ccnc(Cl)n2)c(Cl)c1	·	·	·	51*	·	-6	-9
COC(=O)[C@@]12CCCCN1[C@H](c1ccc(SC3CCCCC3)c(OC)c1)[C@@H]1C(=O)N(C)C(=O)[C@@H]12	2	3	4	-11	-7	·	·
COc1cc2c(C#CCO)c(-c3ccc(C#N)cc3)oc(=O)c2cc1OC	4	25	62*	67*	-28	33*	6	Scp1 DSF=5
Cn1c(SCC(=O)Nc2ccccc2)nc(O)cc1=O	-1	2	7	-4	-7	-7	-4
Cc1cc(C)cc(NC(=O)c2ccc(NC(=O)c3ccco3)cc2)c1	2	-1	3	-10	-4	·	·
CCc1ccc(NC(=O)CS(=O)CC(=O)Nc2ccc(F)cc2F)cc1 (stereo unspecified)	6	10	-3	94*	12	89*	-4	Scp1 DSF=-21
CC(C)NC(=O)N(C)C[C@@H]1Oc2ccc(NC(=O)CCN3CCOCC3)cc2CC(=O)N([C@@H](C)CO)C[C@@H]1C	-2	-1	4	52*	5	19	-14
